Assay results from different studies.
Lines come from different studies, so protocols differ.
Target: Tyrosine-protein kinase Blk (BLK, Homo sapiens, UniProt P51451)

SMILES	assay	setting	remaining binding [%]
CC1CCCN1c1nccc(-c2cnn3ncccc23)n1 (stereo not shown)	binding	1 µM	100
CO[C@@H](C)c1c(Nc2ccc([C@H](N(C)C(=O)C3CCS(=O)(=O)CC3)C(F)(F)F)cc2)cnc2cc(Cl)nn12	cell-free assay, competition with immobilised ligand	1 µM	87
N[C@@H]1CCN(c2nccc(-c3cnn4ncccc34)n2)C1	binding	1 µM	97
O=C(NCCCN1CCOCC1)c1ccc(Nc2nccc(-c3cc4ccccc4s3)n2)cc1	binding, competition with immobilised ligand	1 µM	100
O=C(N1CCS(=O)(=O)CC1)N1C[C@H](c2ccc(OC(F)(F)F)cc2)C[C@H](c2nc(C3CC3)no2)C1	cell-free assay, competition with immobilised ligand	1 µM	100
O=C(NCCCN1CCOCC1)c1ccc(Nc2ncc(Cl)c(-c3ccc(Cl)s3)n2)cc1	binding, competition with immobilised ligand	1 µM	100
COc1ccc2c(c1)O[C@H](c1ccc(OC)c(OC)c1)C[C@@H]2NC(=O)C1(c2ccc3c(c2)OC(F)(F)O3)CC1	cell-free assay, competition with immobilised ligand	1 µM	100
COc1ncc2cc3ccccc3nc2c1C#N	cell-free assay, competition with immobilised ligand	5 µM	87
COc1ccc2c(O[C@@H]3C[C@H]4C(=O)N[C@]5(C(=O)O)CC5/C=C\CCCCC[C@H](NC(=O)OC5CCCC5)C(=O)N4C3)cc(-c3csc(NC(=O)C(C)C)n3)nc2c1C (stereo partly shown)	cell-free assay, competition with immobilised ligand	1 µM	97
c1cncc(-c2cccc(Nc3nccc(NC4CCCCC4)n3)c2)c1	binding, competition with immobilised ligand	10 µM	5.8
F[C@@H]1CCN(c2nccc(-c3cnn4ncccc34)n2)C1	binding	1 µM	100
CNC(=O)[C@@H]1CC[C@@H](n2c(-c3ccc4cnccc4c3)nc3ccc(C(=O)NCc4cccc(C(N)=O)c4)cc32)C1	binding, competition with immobilised ligand	1 µM	91
CN(c1nccc(-c2cnn3ncccc23)n1)C1CC1	binding	1 µM	100
O=C(c1ccc(Nc2ncc(Cl)c(-c3ccc(Cl)s3)n2)cc1)N1CCC(N2CCCC2)CC1	binding, competition with immobilised ligand	1 µM	100
C[C@H]1CCN(c2nccc(-c3cnn4ncccc34)n2)C1	binding	1 µM	100
COc1cnc(Nc2cccc(S(N)(=O)=O)c2)nc1N1CCN(c2ccccc2)CC1	binding, competition with immobilised ligand	1 µM	80
Cn1nc(C(F)(F)F)cc1-c1cnc(N2CCc3cc(S(=O)(=O)Nc4c(F)cc(Cl)cc4F)cc(N4CCCC4=O)c32)nc1	cell-free assay, competition with immobilised ligand	1 µM	100
O=C(NCC1CCOCC1)c1n[nH]cc1NC(=O)c1c(F)cccc1F	binding, competition with immobilised ligand	1 µM	100
FC(F)(F)c1ccc2c(c1)nc(-c1cccnc1)n2C1CC1	cell-free assay, competition with immobilised ligand	1 µM	96
FC(F)(F)Oc1cccc(-c2cnc3ccc(-c4ccncc4)nn23)c1	cell-free assay, competition with immobilised ligand	5 µM	51
c1cnn2ncc(-c3ccnc(N4CCC45COC5)n3)c2c1	binding	1 µM	100
Cc1nc(C2CCN(C(=O)c3ccc(OC(F)(F)F)cc3N)CC2)c2ncc(N3CCN(C)CC3)cc2n1	cell-free assay, competition with immobilised ligand	1 µM	97
